Screens: PubChem, Broad Institute
The full list was thinned out, with hits kept by preference.
T cruzi HTS = inhibitors of intracellular Trypanosoma cruzi. intracellular Trypanosoma cruzi in host cells, plate reader. activity score (inhibition), % at 5.01 µM. 22,000 compounds, 4.9% hits; in the data active = activity score above about 55%; inconclusive = no clear call, values can overlap the other calls;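 note: parasites and compound incubated about four days before reading; 0% = median of neutral control wells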
A1 apoptosis 2 = blocks A1, raising caspase activity | MEF A1-2A-BIM cells, caspase-Glo luminescence, 3 h; percent of clofoctol response, DMSO zero | caspase activation, % (no concentration beside the values) | 24,000 tested, under 10 active | AID 2465; in the data active = caspase activation above about 5.9%; inconclusive = no clear call, values can overlap the other calls; inactive = below about 2.2%
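Material: mouse embryonic fibroblasts co-expressing A1 and BIM (A1-2A-BIM), primed for A1 dependence / Quantity: 2500 cells/well / Buffer or medium: RPMI-1640 growth medium with 10% FBS / Doses: 50 nL compound per well, pinned / Schedule: 3 h compound exposure at 37 °C / Signal: Caspase-Glo luminescence (DEVD substrate) / Measure: Caspase-3/7 activation, seen as rise in luminescence signal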
INS-1E rescue = preserves ATP levels in cytokine-treated INS-1E cells | 20,000 compounds, 0.1% hits | INS-1E cytokine-induced death, ATP luminescence, 48 h; normalised: neutral wells 0, positive control 100 | protection from cytokine-induced ATP loss, % at 10 µM | AID 488910;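 active = mean replicate protection from cytokine-induced ATP loss at least 50% and at least 75% of replicates each reaching 50%; inconclusive = meets only one of the two criteria, mean or replicate share; inactive = fails both the mean and replicate share criteria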
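Test system: INS-1E rat cells | Quantity: 8000 cells per well | Medium: Phenol-red-free RPMI with 5% fetal bovine serum | Reagent: Cytokine cocktail of IFN-γ, TNF-α and IL-1β | Doses: One compound concentration, pin transfer | Timing: 48 h co-treatment, 10 min post-lysis read | Technique: Luminescent ATP assay (CellTiter-Glo)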
* hit, by the source's call; u = inconclusive; x = not tested or not shown.

SMILES	T cruzi HTS	A1 apoptosis 2	INS-1E rescue
Cc1ccc(S(=O)(=O)N[C@@H](Cc2ccccc2)C(=O)NCCn2cc(-c3ccccc3N)nn2)cc1	x	0	x
COC(=O)CCCCCCC(=O)N/N=C/c1cc(Br)c(O)c(Br)c1	-17	1	4
COc1cc(/C=C/C=N/NC(=O)c2ccc(C(=O)NO)cc2)ccc1O	-9	-1	-4
C[C@H]1CN([C@@H](C)CO)C(=O)c2cc(NS(=O)(=O)c3ccccc3)ccc2O[C@@H]1CN(C)Cc1ccc(-c2ccccc2)cc1	67*	0	-24
Cc1nnc(Sc2ccc(/C=N/NC(=O)CCCCCCC(=O)NO)o2)n1C	x	1	x
COc1ccc(S(=O)(=O)Nc2ccc3c(c2)C(=O)N([C@@H](C)CO)C[C@H](C)[C@H](CN(C)Cc2ccc(Oc4ccccc4)cc2)O3)cc1	74*	x	-48
C[C@H](CO)N1C[C@H](C)[C@H](CN(C)C(=O)Nc2cccc3ccccc23)Oc2c(NC(=O)c3ccncc3)cccc2C1=O	70*	2	1
Cc1ccccc1/C=N/NC(=O)CCCCC(=O)NO	2	x	67*
CC(C)(C)OC(=O)Nc1ccc(/C=N/NC(=O)c2cccc(C(=O)NO)c2)cc1	0	x	-10
Cc1ccc(S(=O)(=O)Nc2ccc3c(c2)CC(=O)N([C@H](C)CO)C[C@@H](C)[C@@H](CN(C)Cc2ccc(Cl)c(Cl)c2)O3)cc1	71*	x	-51
C[C@@H]1CN([C@H](C)CO)C(=O)c2cccc(NC(=O)Nc3ccccc3)c2O[C@H]1CN(C)Cc1ccc(C(F)(F)F)cc1	33	0	-18
COC(=O)CCCCCCC(=O)N/N=C/c1ccc(Br)cc1	-13	1	27
C[C@@H]1CN([C@H](C)CO)C(=O)Cc2cc(NC(=O)Nc3ccc(F)cc3)ccc2O[C@@H]1CN(C)Cc1ccc(C(F)(F)F)cc1	60*	1	-76
COc1ccc(NC(=O)Nc2ccc3c(c2)CC(=O)N([C@@H](C)CO)C[C@H](C)[C@H](CN(C)Cc2ccc(C(=O)Nc4ccccc4N)cc2)O3)cc1	45	-1	4
COc1ccc(S(=O)(=O)Nc2ccc3c(c2)CC(=O)N([C@H](C)CO)C[C@@H](C)[C@H](CN(C)Cc2ccc(Cl)c(Cl)c2)O3)cc1	70*	x	-21
C[C@@H]1CCCCO[C@H](CN(C)Cc2ccc(C(F)(F)F)cc2)[C@@H](C)CN([C@H](C)CO)C(=O)c2cc(NC(=O)Nc3ccccc3)ccc2O1	67*	0	-22
Cc1ccc(S(=O)(=O)N(C)C[C@H]2Oc3ccc(NC(=O)Nc4ccc(C(F)(F)F)cc4)cc3CC(=O)N([C@@H](C)CO)C[C@@H]2C)cc1	2	x	-5
C[C@H]1CN([C@@H](C)CO)C(=O)Cc2cc(NS(=O)(=O)c3ccc(Cl)cc3)ccc2O[C@@H]1CN(C)Cc1ccc(C(F)(F)F)cc1	72*	x	5
C[C@@H]1CN([C@@H](C)CO)C(=O)Cc2cc(NS(=O)(=O)c3ccc(F)cc3)ccc2O[C@@H]1CN(C)Cc1ccc(C(=O)Nc2ccccc2N)cc1	53	1	0
C[C@@H]1CN([C@H](C)CO)C(=O)c2cc(NC(=O)Nc3ccc(C(F)(F)F)cc3)ccc2O[C@H]1CN(C)Cc1ccc(C(=O)Nc2ccccc2N)cc1	57*	0	-13
COc1ccc(S(=O)(=O)N(C)C[C@@H]2Oc3ncc(C#Cc4ccc(OC)c(OC)c4)cc3C(=O)N([C@H](C)CO)C[C@@H]2C)cc1	43	-1	x
COc1ccc(C#Cc2cnc3c(c2)C(=O)N([C@H](C)CO)C[C@H](C)[C@H](CN(C)Cc2ccccc2)O3)cc1OC	15	0	x
C=CC[C@@]12N=C(c3ccc(OCCCO)cc3)O[C@@H]1c1ccccc1N(CCS(=O)(=O)c1ccccc1)C2=O	x	0	x
COc1cc(Br)cc(/C=N/NC(=O)CCCCCCC(=O)Nc2ccccc2O)c1O	32	x	4
COC(=O)CCCCCCC(=O)N/N=C/c1cc(OC)ccc1Br	12	x	4
SMILES	T cruzi HTS	A1 apoptosis 2	INS-1E rescue
OCC1CC(c2ccccc2)=NO1 (stereo not given)	x	-1	x
C[C@@H]1CN([C@H](C)CO)C(=O)c2cccc(NS(=O)(=O)c3ccc(F)cc3)c2O[C@H]1CN(C)Cc1ccc(-c2ccccc2)cc1	6	x	5
C[C@@H]1CN([C@@H](C)CO)C(=O)c2cc(NS(=O)(=O)c3ccccc3)ccc2O[C@@H]1CN(C)Cc1ccc(Cl)c(Cl)c1	13	-2	-29
C[C@H](CO)N1C[C@H](C)[C@H](CN(C)Cc2ccc(Cl)c(Cl)c2)Oc2c(NC(=O)c3ccncc3)cccc2C1=O	56*	1	-8
Cc1cc(C(=O)Nc2cccc3c2O[C@H](CN(C)Cc2ccc(C(=O)Nc4ccccc4N)cc2)[C@@H](C)CN([C@@H](C)CO)C3=O)n(C)n1	46	x	0
CC(C)=CCC[C@@H](C)C/C=N/NC(=O)c1ccc(C(=O)NO)cc1	3	0	-12
C[C@@H]1CN([C@H](C)CO)C(=O)c2cc(NC(=O)Nc3ccc4c(c3)OCO4)ccc2O[C@@H]1CN(C)Cc1ccc(Oc2ccccc2)cc1	62*	x	-12
C[C@H]1CN([C@@H](C)CO)C(=O)c2cc(NC(=O)Nc3ccc(C(F)(F)F)cc3)ccc2O[C@H]1CN(C)CC1CCCCC1	73*	1	-95
CNC[C@@H]1Oc2ncc(-c3cccc(C(F)(F)F)c3)cc2C(=O)N([C@H](C)CO)C[C@@H]1C	54	-1	x
C[C@H]1CN([C@@H](C)CO)C(=O)c2cc(NC(=O)Nc3ccc(C(F)(F)F)cc3)ccc2O[C@H]1CN(C)Cc1ccc(C(F)(F)F)cc1	u	0	-14
C[C@H]1CN([C@@H](C)CO)C(=O)c2cc(NC(=O)Nc3ccc(C(F)(F)F)cc3)ccc2O[C@@H]1CN(C)S(=O)(=O)c1ccc(F)cc1	6	0	-7
C[C@@H]1CN([C@H](C)CO)C(=O)Cc2cc(NS(=O)(=O)c3ccc(Cl)cc3)ccc2O[C@@H]1CN(C)S(=O)(=O)c1cccs1	74*	x	-5
C[C@H](CO)N1C[C@H](C)[C@@H](CN(C)CC2CC2)Oc2c(NC(=O)c3nc4ccccc4s3)cccc2C1=O	27	0	-18
C[C@@H]1CN([C@H](C)CO)C(=O)c2cccc(NC(=O)c3cnccn3)c2O[C@H]1CN(C)Cc1ccc(Cl)c(Cl)c1	28	x	-11
CC(C)=CCC[C@H](C)C/C=N/NC(=O)CCCCCCC(=O)NO	x	1	x
C[C@@H]1CN([C@@H](C)CO)C(=O)Cc2cc(NC(=O)CCC(F)(F)F)ccc2O[C@H]1CN(C)Cc1ccc(-c2ccccc2)cc1	x	2	x
Cc1ccc(S(=O)(=O)Nc2ccc3c(c2)CC(=O)N([C@H](C)CO)C[C@H](C)[C@H](CN(C)S(=O)(=O)c2ccc(Cl)cc2)O3)cc1	12	x	-4
C[C@H](CO)N1C[C@H](C)[C@@H](CN(C)Cc2ccc(C(=O)O)cc2)Oc2ccc(NS(=O)(=O)c3cccs3)cc2CC1=O	x	0	x
O=C(NN=C1CCCCCC1)c1ccccc1O	-6	x	-13
